Reference: ChEMBL document CHEMBL4043201, “Conjugates of 18β-glycyrrhetinic acid derivatives with 3-(1H-benzo[d]imidazol-2-yl)propanoic acid as Pin1 inhibitors displaying anti-prostate cancer ability” (Bioorg Med Chem, 2017)

Experiments:
PC-3 = experiment: Antiproliferative activity against human PC3 cells assessed as inhibition of cell growth incubated for 96 hrs by MTT assay; format: functional; details: PC-3, 96 h
Outline: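 PC-3 cells grown in RPMI1640 with 10% heat-inactivated FBS, seeded at 2×10^4 cells/well and kept 24 h at 37 °C in 5% CO2. Compounds were then added at various concentrations for 96 h. MTT (2 mg/mL) was added for a further 4 h, cells dissolved in DMSO, and A570 read. Growth was treated/untreated cell number, with GI50 calculated from inhibition ratios. Mean of three independent runs.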

[1] = target: T1, Peptidyl-prolyl cis-trans isomerase NIMA-interacting 1 (Homo sapiens, UniProt Q13526); experiment: Inhibition of Pin1 (unknown origin) assessed as reduction in peptidyl-prolyl isomerase activity at 10 uM incubated for 30 mins using Suc-Ala-Glu-cis-Pro-Phe-4-nitroanilide substrate by protease coupled assay
T1 sequence (Q13526 whole entry): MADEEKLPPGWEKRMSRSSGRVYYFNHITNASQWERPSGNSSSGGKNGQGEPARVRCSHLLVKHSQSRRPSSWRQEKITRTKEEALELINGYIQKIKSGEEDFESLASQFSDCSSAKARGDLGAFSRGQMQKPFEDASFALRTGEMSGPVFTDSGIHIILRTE
Outline: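 Commercial Pin1 in 35 mM HEPES pH 7.8 was pre-equilibrated with compound (DMSO solutions) for 30 min at 10 °C. Ice-cold chymotrypsin (stock 60 mg/mL in 0.001 M HCl) was added, then Suc-Ala-Glu-cis-Pro-Phe-4-nitroanilide in 0.47 mol/L LiCl/trifluoroethanol was added to start the reaction. Absorbance at 390 nm was monitored for 90 s at 10 °C.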

LNCaP = experiment: Antiproliferative activity against human LNCAP cells assessed as inhibition of cell growth incubated for 96 hrs by MTT assay; format: functional
Outline: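 MTT growth assay. Cells seeded at 2×10^4 per well and held 24 h at 37 °C under 5% CO2 before compound was added at a range of concentrations. Exposure lasted 96 h, then 2 mg/mL MTT was added for 4 h. Cells were dissolved in DMSO and absorbance read at 570 nm. Growth was taken as treated/untreated cell number. GI50 was derived from the inhibition ratios. Three independent experiments, mean reported.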

[2] = target: T1, Peptidyl-prolyl cis-trans isomerase NIMA-interacting 1; experiment: Inhibition of Pin1 (unknown origin) assessed as reduction in peptidyl-prolyl isomerase activity incubated for 30 mins using Suc-Ala-Glu-cis-Pro-Phe-4-nitroanilide substrate by protease coupled assay
[3] = target: T1, Peptidyl-prolyl cis-trans isomerase NIMA-interacting 1; experiment: Inhibition of Pin1 in human PC3 cells assessed as reduction in Cyclin D1 protein level at 10 to 30 uM incubated for 24 hrs by Western blot method; format: cell-based
Outline: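 PC-3 cells were treated 24 h with compound at 10, 20 or 30 μM, with DMSO as control. Cells were lysed in RIPA buffer with protease inhibitors, and 40 μg protein was run on 10% SDS-PAGE and blotted to nitrocellulose. Ponceau S was used as a loading check. Membranes were blocked in 5% milk and probed overnight at 4 °C with anti-cyclin D1 and β-actin, with secondary antibody 1 h at 37 °C. ECL detection.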

Compound | GI50 (PC-3) [µM] | inhibition [1] [%] | GI50 (LNCaP) [µM] | IC50 [2] [µM] | inhibition [3]
CC1(C)C(=O)CC[C@]2(C)[C@H]3C(=O)C=C4[C@@H]5C[C@@](C)(C(=O)OCCCn6c(CCC(=O)O)nc7ccccc76)CC[C@]5(C)CC[C@@]4(C)[C@]3(C)CC[C@@H]12 | 35.6 | 77 | 29.3 | – | –
CC1(C)C(=O)CC[C@]2(C)[C@H]3CC=C4[C@@H]5C[C@@](C)(C(=O)OCCCn6c(CCC(=O)O)nc7ccccc76)CC[C@]5(C)CC[C@@]4(C)[C@]3(C)CC[C@@H]12 | 13 | 98 | 19.7 | 3.8 | –
COC(=O)[C@@]1(C)CC[C@]2(C)CC[C@]3(C)C(=CC(=O)[C@@H]4[C@@]5(C)CC[C@H](OC(=O)Cn6c(CCC(=O)O)nc7ccccc76)C(C)(C)[C@@H]5CC[C@]43C)[C@@H]2C1 | 7.8 | 100 | 13.2 | 1.07 | Dose-dependent effect
CC1(C)[C@@H](O)CC[C@]2(C)[C@H]3CC=C4[C@@H]5C[C@@](C)(C(=O)OCCn6c(CCC(=O)O)nc7ccccc76)CC[C@]5(C)CC[C@@]4(C)[C@]3(C)CC[C@@H]12 | > 50 | 54 | > 50 | – | –
CC1(C)C(=O)CC[C@]2(C)[C@H]3C(=O)C=C4[C@@H]5C[C@@](C)(C(=O)OCCn6c(CCC(=O)O)nc7ccccc76)CC[C@]5(C)CC[C@@]4(C)[C@]3(C)CC[C@@H]12 | 39.9 | 63 | 48.9 | – | –
CC1(C)[C@@H](O)CC[C@]2(C)[C@H]3C(=O)C=C4[C@@H]5C[C@@](C)(C(=O)OCCCn6c(CCC(=O)O)nc7ccccc76)CC[C@]5(C)CC[C@@]4(C)[C@]3(C)CC[C@@H]12 | > 50 | 40 | > 50 | > 10 | –
CC1(C)[C@@H](O)CC[C@]2(C)[C@H]3CC=C4[C@@H]5C[C@@](C)(C(=O)OCCCn6c(CCC(=O)O)nc7ccccc76)CC[C@]5(C)CC[C@@]4(C)[C@]3(C)CC[C@@H]12 | 25.6 | 100 | 42.7 | 2.82 | –
O=C(O)CCc1nc2ccccc2[nH]1 [PROCODAZOLE] | > 50 | 23 | > 50 | – | –
CC(=O)O[C@H]1CC[C@]2(C)[C@H]3C(=O)C=C4[C@@H]5C[C@@](C)(C(=O)OCCCn6c(CCC(=O)O)nc7ccccc76)CC[C@]5(C)CC[C@@]4(C)[C@]3(C)CC[C@H]2C1(C)C | 11.8 | 100 | 15.5 | 1.33 | –
O=C1C=CC(=O)c2c(O)cccc21 [JUGLONE] | 4.77 | 44 | – | 10.8 | –
CC(=O)O[C@H]1CC[C@]2(C)[C@H]3C(=O)C=C4[C@@H]5C[C@@](C)(C(=O)OCCn6c(CCC(=O)O)nc7ccccc76)CC[C@]5(C)CC[C@@]4(C)[C@]3(C)CC[C@H]2C1(C)C | 27.4 | 100 | 24.4 | 1.06 | –
CC(=O)O[C@H]1CC[C@]2(C)[C@H]3C(=O)C=C4[C@@H]5C[C@@](C)(C(=O)NCCn6c(CCC(=O)O)nc7ccccc76)CC[C@]5(C)CC[C@@]4(C)[C@]3(C)CC[C@H]2C1(C)C | > 50 | 27 | > 50 | > 10 | –
CC(=O)O[C@H]1CC[C@]2(C)[C@H]3C(=O)C=C4[C@@H]5C[C@@](C)(C(=O)NCCCn6c(CCC(=O)O)nc7ccccc76)CC[C@]5(C)CC[C@@]4(C)[C@]3(C)CC[C@H]2C1(C)C | > 50 | 50 | > 50 | – | –
CC1(C)C(=O)CC[C@]2(C)[C@H]3CC=C4[C@@H]5C[C@@](C)(C(=O)OCCn6c(CCC(=O)O)nc7ccccc76)CC[C@]5(C)CC[C@@]4(C)[C@]3(C)CC[C@@H]12 | 18.4 | 69 | 25.8 | – | –
CC1(C)C(=O)CC[C@]2(C)[C@H]3C(=O)C=C4[C@@H]5C[C@@](C)(C(=O)NCCCn6c(CCC(=O)O)nc7ccccc76)CC[C@]5(C)CC[C@@]4(C)[C@]3(C)CC[C@@H]12 | > 50 | 28 | > 50 | > 10 | –
CC1(C)C(=O)CC[C@]2(C)[C@H]3C(=O)C=C4[C@@H]5C[C@@](C)(C(=O)NCCn6c(CCC(=O)O)nc7ccccc76)CC[C@]5(C)CC[C@@]4(C)[C@]3(C)CC[C@@H]12 | > 50 | 38 | > 50 | > 10 | –
CC1(C)[C@@H](O)CC[C@]2(C)[C@H]3C(=O)C=C4[C@@H]5C[C@@](C)(C(=O)OCCn6c(CCC(=O)O)nc7ccccc76)CC[C@]5(C)CC[C@@]4(C)[C@]3(C)CC[C@@H]12 | > 50 | 60 | > 50 | – | –
CC1(C)[C@@H](O)CC[C@]2(C)[C@H]3C(=O)C=C4[C@@H]5C[C@@](C)(C(=O)O)CC[C@]5(C)CC[C@@]4(C)[C@]3(C)CC[C@@H]12 [ENOXOLONE] | 95.7 | 34 | – | > 10 | –
COC(=O)[C@@]1(C)CC[C@]2(C)CC[C@]3(C)C(=CC(=O)[C@@H]4[C@@]5(C)CC[C@H](OC(=O)CCn6c(CCC(=O)O)nc7ccccc76)C(C)(C)[C@@H]5CC[C@]43C)[C@@H]2C1 | 16.1 | 88 | 26.6 | – | –
CC(=O)O[C@H]1CC[C@]2(C)[C@H]3CC=C4[C@@H]5C[C@@](C)(C(=O)OCCn6c(CCC(=O)O)nc7ccccc76)CC[C@]5(C)CC[C@@]4(C)[C@]3(C)CC[C@H]2C1(C)C | 10.9 | 94 | 13.3 | 4.79 | –
